Source: ChEMBL document CHEMBL3526029, “Disposition and metabolism of GSK2251052 in humans: a novel boron-containing antibiotic” (Drug Metab Dispos, 2013)

Key:
[1] = system: Plasma; experiment: Cmax in plasma of healthy human treated with [14C]GSK2251052 at 1500 mg, iv infusion for 1 hr as single dose; type: ADME, organism-based; design: dose 1500 mg, route intravenous; details: in vivo
Outline: (§1)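 Six fasted healthy men received 1500 mg [14C]GSK2251052 as a 1-h constant-rate i.v. infusion. K2EDTA plasma was sampled from predose to 72 h, with profiling samples added at 96, 144 and 336 h. Parent and M3 were measured by validated LC/MS/MS after methanol/formic acid precipitation with stable-label internal standards (range 5–10,000 ng/ml). Noncompartmental analysis used actual times, linear-up/log-down trapezoids and CL = dose/AUC(0-∞).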

[2] = Drug recovery in cynomolgus monkey liver cytosol at pH 8.4 treated with in presence of NAD+ [14C]GSK2251052 at 500 uM after 3 hrs by liquid scintillation counting; type: ADME, Macaca fascicularis; details: pH 8.4, 3 h
[3] = Drug recovery in healthy human feces treated with [14C]GSK2251052 at 1500 mg, iv infusion for 1 hr as single dose after 120 hrs by HPLC method; type: ADME, organism-based; details: in vivo
Outline: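 Feces pooled over 0–120 h per subject by sample weight. About 1 g homogenate extracted twice with 4 volumes of acetonitrile:methanol:water:formic acid (50:25:25:1) under 20 min sonication. Extracts dried and reconstituted in water:methanol 90:10. Profiled by HPLC (Atlantis T3, ammonium acetate pH 4.5/methanol, 30°C) with fraction radiocounting and Orbitrap MS. Results given as % of dose, corrected for extraction recovery.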

[4] = Drug recovery in cynomolgus monkey liver S9 fraction at pH 8.8 treated with [14C]GSK2251052 at 500 uM after 3 hrs by liquid scintillation counting in presence of NAD+; type: ADME, subcellular, Macaca fascicularis; details: s9, pH 8.8, 3 h
[5] = system: Plasma; experiment: AUC (0 to t) in plasma of healthy human treated with [14C]GSK2251052 at 1500 mg, iv infusion for 1 hr as single dose; type: ADME, organism-based; details: in vivo; outline: as §1
[6] = system: Plasma; experiment: Half life in plasma of healthy human treated with [14C]GSK2251052 at 1500 mg, iv infusion for 1 hr as single dose; type: ADME, organism-based; details: in vivo
Outline: (§2)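 Healthy men got a single 1500 mg [14C] dose by 1 h i.v. infusion. K2EDTA blood was sampled up to 336 h. Radioactivity in blood and plasma was measured by LSC, with AMS for plasma below LLQ. Parent and M3 were measured by LC/MS/MS (5–10,000 ng/ml range). Noncompartmental analysis used actual times, with t1/2 = ln2/λz and Tmax observed directly, timed from infusion start.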

[7] = Drug recovery in cynomolgus monkey liver microsomes at pH 7.4 treated with [14C]GSK2251052 at 500 uM after 3 hrs by liquid scintillation counting in presence of NAD+; type: ADME, Macaca fascicularis; details: pH 7.4, 3 h
[8] = Drug recovery in cynomolgus monkey liver S9 fraction at pH 8.4 treated with [14C]GSK2251052 at 500 uM after 3 hrs by liquid scintillation counting in presence of NAD+; type: ADME, subcellular, Macaca fascicularis; details: s9, pH 8.4, 3 h
[9] = system: Plasma; experiment: Tmax in plasma of healthy human treated with [14C]GSK2251052 at 1500 mg, iv infusion for 1 hr as single dose; type: ADME, organism-based; details: in vivo; outline: as §2
[10] = Drug recovery in cynomolgus monkey liver S9 fraction at pH 7.4 treated with [14C]GSK2251052 at 500 uM after 3 hrs by liquid scintillation counting in presence of NAD+; type: ADME, subcellular, Macaca fascicularis; details: s9, pH 7.4, 3 h
[11] = system: Plasma; experiment: AUC (0 to infinity) in plasma of healthy human treated with [14C]GSK2251052 at 1500 mg, iv infusion for 1 hr as single dose; type: ADME, organism-based; design: dose 1500 mg, route intravenous, time infinity; details: in vivo; outline: as §1
[12] = system: Liver cytosol; experiment: Drug metabolism in human liver cytosol assessed as compound formation treated with GSK2251052 at 50 to 500 uM after 3 hrs by spectrophotometry in presence of NAD+ and ADH inhibitor 4-MP; type: ADME
[13] = Drug metabolism in human liver cytosol assessed as ADH-mediated compound formation treated with GSK2251052 at 50 to 500 uM by spectrophotometry in presence of NAD+; type: ADME; details: TDE = time-dependent effect
[14] = Drug recovery in cynomolgus monkey liver cytosol at pH 7.4 treated with [14C]GSK2251052 at 500 uM after 3 hrs by liquid scintillation counting in presence of NAD+; type: ADME, Macaca fascicularis; details: pH 7.4, 3 h
[15] = Drug metabolism assessed as purified ADH (unknown origin)-mediated compound formation treated with GSK2251052 at 50 to 500 uM by spectrophotometry in presence of NAD+; type: ADME; details: human, TDE = time-dependent effect
[16] = Drug recovery in healthy human urine treated with [14C]GSK2251052 at 1500 mg, iv infusion for 1 hr as single dose after 120 to 336 hrs by HPLC method; type: ADME, organism-based; details: in vivo
Outline: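 Urine pooled by weight per subject over 0–120 h; 120–336 h pools from all subjects combined into one composite. Centrifuged at ~21,000g, then supernatant profiled by HPLC (Atlantis T3, ammonium acetate pH 4.5/methanol, 30°C) with radiochemical detection plus MS identification. Results are % of dose, corrected for centrifugation recovery measured by triplicate LSC.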

[17] = Drug recovery in healthy human feces treated with [14C]GSK2251052 at 1500 mg, iv infusion for 1 hr as single dose after 0 to 120 hrs by HPLC method; details: in vivo

Cmax [1] [ng/mL]	Drug recovery [2] [%]	Drug recovery [3] [%]	Drug recovery [4] [%]	AUCt [5] [µg·h/mL]	t1/2 [6] [h]	Drug recovery [7] [%]	Drug recovery [8] [%]	Tmax [9] [h]	Drug recovery [10] [%]	AUC [11] [µg·h/mL]	Drug metabolism [12]	Drug metabolism [13]	Drug recovery [14] [%]	Drug metabolism [15]	Drug recovery ([16]; in the assay text read “0 to 120 hrs” for “120 to 336 hrs”) [%]	Drug recovery [17] [%]	Drug recovery ([16]; BLD = below limit of detection)	Compound
1770	0.9	3.3	4.3	101	77.3	2.5	6.7	7	7.7	103	metabolite_not_detected	tde	1.7	tde	43.8	3.3		Cl.NC[C@H]1OB(O)c2c(OCCC(=O)O)cccc21
																	BLD	CC(=O)NC[C@H]1OB(O)c2c(OCCC(=O)O)cccc21
